Source: PubChem
SENP8 block-1: inhibitors of human SENP8 protease; recombinant SENP8, Nedd8 substrate fluorescence; inhibition, % at 20 µM; 360,000 compounds, 0.64% hits; Q96LD8; AID 602440; in the data active means inhibition mostly above about 40%, no sharp cut-off; inactive means mostly below about 27%
Target sequence (Q96LD8 whole entry, looked up): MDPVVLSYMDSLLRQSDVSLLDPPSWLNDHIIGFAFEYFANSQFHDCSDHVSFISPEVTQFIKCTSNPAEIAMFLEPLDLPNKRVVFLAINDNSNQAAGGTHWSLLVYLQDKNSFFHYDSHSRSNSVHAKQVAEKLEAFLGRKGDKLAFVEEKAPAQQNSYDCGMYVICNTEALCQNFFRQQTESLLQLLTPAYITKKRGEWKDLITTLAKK
SENP8 block-2: inhibitors of human SENP8 protease; AID 2540; purified SENP8, Z-RLRGG-aminoluciferin cleavage, luminescence; inhibition, % at 10 µM; 330,000 compounds, 1.2% hits; Q96LD8; in the data active means inhibition above about 50%
UCH37 DUB inh: inhibitors of human deubiquitinating enzyme UCH37; inhibition, % (concentration not given with the values); purified proteasome/UCH37, Ub-AMC cleavage fluorescence; Q9Y5K5; AID 588478; 330,000 compounds, 0.33% hits;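 active means mean inhibition over replicate wells above about 20%, limit read from the data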;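 further: 0% = compound-free wells with enzyme and 100% = wells lacking proteasome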
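system = Proteasome-associated human UCH37 deubiquitinase | amount = 0.15 nM proteasome as dispensed | medium = pH 7.4 Tris-HCl (50 mM) with ovalbumin, ATP-MgCl2, DTT | incubation = 30 min preincubation with enzyme, 25 min cleavage at room temperature | detection = AMC fluorescence 355/460 nm | read-out basis = percent inhibition | controls = no-proteasome and no-compound wells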
SENP1 FRET inh: SENP1 (human) catalytic domain inhibition; inhibition, % at 10 µM; recombinant SENP1 catalytic domain, CyPet-SUMO1-YPet FRET cleavage; AID 624204; 360,000 compounds, 0.21% hits;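 active means inhibition at least 30% at 10 µM, raw YFP signal under a set limit, fluorescence ratio 0.5 to 1.5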;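 further: 0% = enzyme with DMSO and 100% = no enzyme wells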
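Controls: no-enzyme wells low, DMSO-plus-enzyme wells high control. Test system: human recombinant His6-tagged SENP1 catalytic domain enzyme. Reagent: SFCypet-SUMO1-SFYpet FRET protein substrate, 25 nM final. Doses: one dose per compound, 10 µM, 0.5% DMSO. Detection: FRET, CFP and YFP emission. Timing: 50 min reaction at room temperature.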
SENP6 block: blocks the human protease SENP6; Recombinant SENP6 catalytic domain, aminoluciferin luminescence; 330,000 compounds, 1.8% hits; Q9GZR1; AID 2599; inhibition, % at 10 µM;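 active means inhibition above about 50% at the single tested dose, limit read from the data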;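 further: plate controls were DMSO wells with enzyme for no effect and DMSO wells lacking enzyme for full effect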
SENP7 inh: SENP7 protease inhibition; AID 434973; inhibition, % at 5 µM; 330,000 compounds, 1.5% hits; Q9BQF6; recombinant SENP7, Z-RLRGG-aminoluciferin luminescence, 40 min;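 active means inhibition above about 50% at the single test dose, limit read from the data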;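 further: plate controls were DMSO with enzyme for no effect and no enzyme buffer wells for full effect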
SENP8 confirm: human SENP8 inhibition, confirmed. shares compounds with SENP7 inh. Recombinant SENP8, Z-RLRGG-aminoluciferin luminescence, 60 min. 6,200 compounds, 40% hits. AID 488912. inhibition, % at 12.5 µM;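 active means mean inhibition across replicates above about 50%, limit read from the data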
SENP6 conf: human SENP6 inhibition, confirmed | 6,200 compounds, 58% hits | shares compounds with SENP7 inh | recombinant SENP6, Z-RLRGG-aminoluciferin luminescence | AID 488915 | inhibition, % at 12.5 µM
SENP7 confirm: human SENP7 inhibition, confirmed; shares compounds with SENP7 inh; AID 488917; 6,200 compounds, 69% hits; recombinant SENP7, Z-RLRGG-aminoluciferin luminescence, 40 min; inhibition, % at 12.5 µM
Casp3 SENP sel: selectivity test for SENP inhibitors: human caspase-3 inhibition. shares compounds with SENP7 inh. purified caspase-3, Z-DEVD-aminoluciferin luminescence, 60 min. inhibition, % at 12.5 µM. 6,200 compounds, 60% hits;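 active means mean inhibition above about 50%, limit read from the data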;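 further: plate controls were enzyme with DMSO for no effect and wells without caspase-3 for full effect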
Target sequence (P42574 28-227 limits assumed): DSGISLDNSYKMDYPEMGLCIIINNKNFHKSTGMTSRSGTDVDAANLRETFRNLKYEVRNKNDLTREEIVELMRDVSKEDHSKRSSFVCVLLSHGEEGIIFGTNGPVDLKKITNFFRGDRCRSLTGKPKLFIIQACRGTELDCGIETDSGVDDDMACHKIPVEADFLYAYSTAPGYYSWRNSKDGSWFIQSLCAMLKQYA
Luc interf: interferes with luciferase luminescence in SENP counter-screen. shares compounds with SENP7 inh. Pre-incubated SENP8/Z-RLRGG-aminoluciferin, luciferase luminescence interference. inhibition, % at 12.5 µM. 6,200 compounds, 39% hits. AID 488919;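 active means mean inhibition above about 50% when retested at one dose, limit read from the data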;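 further: plate controls were DMSO wells with completed reaction for no effect and substrate without enzyme for full effect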
An asterisk follows results filed as active; i = inactive; · = no result given. Rows were chosen to be rich in hits. Some 2.6% of all compounds tested hit in one or more screens of this group.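 How the source made its calls, unless noted: active means mean inhibition above about 50% in the one-dose retest (limit read from the data); inactive means the rest.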

SMILES	SENP8 block-1	SENP8 block-2	UCH37 DUB inh	SENP1 FRET inh	SENP6 block	SENP7 inh	SENP8 confirm	SENP6 conf	SENP7 confirm	Casp3 SENP sel	Luc interf
O=C(/C=C/c1ccco1)Nc1cccnc1Cl	-2	48	0	-8	58*	54*	58*	56*	86*	85*	63*
COc1ccc(OC)c(C=NNC(=O)c2cccc3ccccc23)c1	·	·	-176	·	·	·	·	·	·	·	·
COc1ccc(OC)c(C=NNC(=O)CC(=O)NC2CCCCC2)c1	·	·	i	·	·	·	·	·	·	·	·
O=C(Cc1cccs1)NN=C/C=C\c1ccccc1[N+](=O)[O-]	·	·	3	·	·	·	·	·	·	·	·
O=C(CC1NC(=O)NC1=O)Nc1ccccc1 (stereo not drawn)	22	4	3	4	2	10	·	·	·	·	·
CC(=NNC(=O)c1nnn(-c2nonc2N)c1CN1CCCCC1)c1ccccc1O	·	·	-14	·	·	·	·	·	·	·	·
Cc1ccc(C(=O)Cc2nc3ccccc3[nH]2)cc1	-3	-2	6	-25	-20	4	·	·	·	·	·
CCc1cccc2c(C=NNC(=O)c3cccc(S(=O)(=O)Nc4ccccc4Cl)c3)c[nH]c12	·	·	-6	·	·	·	·	·	·	·	·
O=C(NN=Cc1ccc2c(c1)OCO2)c1cncc(Br)c1	·	·	0	·	·	·	·	·	·	·	·
N/C(=N\OC(=O)c1ccc2c(c1)OCO2)c1ccc(Cl)cc1	0	76*	3	-1	87*	-6	23	68*	94*	86*	18
Cc1ccc(C(=O)Nc2nc(C)c(C)s2)o1	-49	58*	1	-1	74*	79*	7	72*	92*	91*	75*
CN(CCCC(=O)O)c1ccc(N=Nc2ccc([N+](=O)[O-])cc2)cc1	29	81*	16	7	90*	54*	84*	84*	30	76*	46
O=C(NC(=S)Nc1ccc(N2CCOCC2)c(Cl)c1)c1cccs1	8	-5	2	1	-1	-3	·	·	·	·	·
O=C(Nc1ccc2c(c1)OCO2)c1noc2c1CCCCC2	14	43	0	1	74*	60*	63*	63*	87*	67*	69*
N#Cc1c(N=Cc2ccc(O)c([N+](=O)[O-])c2)sc2c1CCCC2	·	·	4	·	·	·	·	·	·	·	·
CC(C)CNC(=O)CC(=O)NN=Cc1ccc(Br)cc1	·	·	3	·	·	·	·	·	·	·	·
O=C1c2ccccc2-c2nnc(-c3ccc(O)cc3)cc21	5	96*	0	0	99*	100*	95*	94*	101*	96*	16
ClC(=C\c1ccccc1)/C=N/N1CCN(c2ccccn2)CC1	8	-13	·	2	26	54*	5	6	17	31	5
Cc1ccc(SCC2=NN(c3nc(C)cc(C)n3)C(=O)C2)cc1	17	4	1	1	12	8	·	·	·	·	·
COC(=O)c1ccc(C(=O)N=c2sccn2C)cc1	-22	35	10	-1	55*	52*	46	44	76*	78*	7
O=C(Nc1ccc2c(c1)OCO2)c1ccc(Br)s1	12	60*	3	-11	74*	78*	72*	67*	92*	65*	71*
CCOc1ccc(NC(=O)c2ccccc2O)cc1	5	36	-4	1	64*	38	55*	49	78*	64*	63*
Cc1ccc(NC(=O)c2cnccn2)cc1C	12	39	5	1	69*	71*	66*	61*	83*	84*	63*
O=C(NN=C/C=C/c1ccc2c(c1)OCO2)c1cccnc1	·	·	5	·	·	·	·	·	·	·	·
O=C(NN=C/C=C\c1ccco1)c1cccs1	·	·	16	·	·	·	·	·	·	·	·
